# Assay results: PubChem BioAssay
# Calls of active or inactive are those of the source.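 The calls were made as follows, unless noted: active = viability at or below 30% in both replicate assays; inconclusive = viability at or below 30% in just one of the two assays; inactive = the rest.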
# Key:
# [1] = reduced viability of SK-BR-3 breast cancer cells – cell-based, 24 h, human, pilot screen (AID 572;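 active = viability at or below 10% of carrier control in both of two separate runs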;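 also: compound exposure lasted between 18 and 24 h rather than exactly 24 h; 100% = carrier-treated control wells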); conditions: SK-BR-3 viability, CellTiter-Glo luminescence, at 10 µM, stronger effect = lower value
# [2] = HUVEC growth inhibition – cell-based, human, primary screen (AID 575); conditions: HUVEC proliferation, CellTiter-Glo luminescence, 72 h; at 10 µM; stronger effect = lower value;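 also: 100% = median of untreated cell wells with 0.1% DMSO on each plate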
# In short: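 Test system: HUVEC primary cells. Quantity: 1250 endothelial cells in each well. Dosing: single-point 10 µM, DMSO 0.1% final. Incubation: 72 h treatment at 37 °C. Measured by: CTG luminescence. Control set: DMSO cell controls and MePR drug controls. Plate: collagen-coated 384-well format.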
# [3] = H69AR cell proliferation blockers – human, duplicate replicates, primary screen (AID 580;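 active = viability at or under a set limit in both replicates, limit being median viability minus 3 SD, cut at about 48% in these data, passing the limit was not always enough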;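 also: 100% = mean luminescence of untreated wells and 0% = no signal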); conditions: H69AR lung tumor cells viability, ATP luminescence, 72 h; at 10 µM; stronger effect = lower value
# [4] = MRP1 drug-resistance reversers in H69AR cells – cell-based, doxorubicin co-treatment, pilot screen (AID 601;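 active = viability loss from added drug above about 55%, and viability with drug at most 40%, in both replicates, limit read from the data, passing the limit was not always enough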); conditions: CellTiter-Glo, 72 h, at 10 µM; for differential viability (reversal): stronger effect = higher value
# [5] = yeast transport mutant growth inhibition pilot in 384-well plates, post-Golgi transport modulator project (AID 636; in the data active = inhibition above about 31%); conditions: absorbance 615 nm, about 18 h, stronger effect = higher value
# [6] = growth suppression of yeast trafficking mutant, preliminary HTS, modulators of trafficking downstream of Golgi apparatus project, 1536-format plate, OD 615 nm (AID 637; in the data active = inhibition above about 30%); conditions: yeast transport mutant growth, absorbance 615 nm, 18 h; stronger effect = higher value
# [7] = H69AR cells + 2 uM doxorubicin, measured here: viability with 2 uM doxorubicin, stronger effect = lower value
# [8] = H69AR cells, compound alone cytotoxicity
Structure (SMILES),viability [1],viability [2],viability [3],differential viability (reversal) ([4]; H69AR cells + 2 uM doxorubicin),"viability [4, 7] [%]","viability [4, 8] [%]",inhibition [5],inhibition [6]
COc1ccc(C(c2nnnn2C2CCCC2)N2CCC(C)CC2)c(OC)c1 (stereo unspecified),154% (inactive),91.4% (inactive),87.8% (inactive),-8.92% (inactive),96.7,87.8,-0.26% (inactive),-3.28% (inactive)
C(=N/n1c2ccccc2c2ccccc21)/c1ccco1,81% (inactive),77.9% (inactive),86.5% (inactive),-3.11% (inactive),89.6,86.5,-5.19% (inactive),0.49% (inactive)
Cc1nnc(C)c2c(C)n(Cc3ccc4c(c3)OCO4)c(C)c12,76% (inactive),91% (inactive),80.9% (inactive),6.03% (inactive),74.8,80.9,-0.55% (inactive),24.5% (inactive)
O=C(NC1CCCCC1)c1nc2c(nnn2Cc2ccccc2Cl)c(=O)[nH]1,77% (inactive),104% (inactive),110% (inactive),12% (inactive),98.4,110,-6.58% (inactive),-7.58% (inactive)
O=C(NCc1ccccc1)c1cc(-c2ccco2)on1,111% (inactive),100% (inactive),94% (inactive),16.6% (inactive),77.3,94,-0.13% (inactive),4.59% (inactive)
O=C(O)c1ccc(NC(=O)c2cccs2)cc1,87% (inactive),94.7% (inactive),92.5% (inactive),12.8% (inactive),79.7,92.5,-5.73% (inactive),-4.55% (inactive)
N#Cc1c(N2CCOCC2)nc(N2CCCCC2)c2c1CCN(C1CCCCC1)C2,92% (inactive),101% (inactive),89.2% (inactive),17.5% (inactive),71.6,89.2,-1.22% (inactive),-1.82% (inactive)
CCN(CC)CCCN1C(=O)C(=O)/C(=C(/O)c2ccc3c(c2)OCO3)C1c1ccccn1 (stereo unspecified),97% (inactive),82.4% (inactive),93.3% (inactive),4.7% (inactive),88.6,93.3,-5.89% (inactive),0.32% (inactive)
CC(=O)OC(C)C[N+](C)(C)C (stereo unspecified),103% (inactive),86.7% (inactive),104% (inactive),14.9% (inactive),89.3,104,-5.97% (inactive),3.5% (inactive)
CCNC(=O)CC1C(=O)N(c2ccccc2)C(=O)N1CCC(C)C (stereo unspecified),117% (inactive),95.9% (inactive),93.5% (inactive),13.9% (inactive),79.6,93.5,-0.78% (inactive),-0.82% (inactive)
CN/C(=C/[N+](=O)[O-])NCCSCc1ccc(CN(C)C)o1,116% (inactive),87.7% (inactive),94.2% (inactive),-0.85% (inactive),95,94.2,-2.47% (inactive),4% (inactive)
CCc1nnc(NC(=O)CSc2nnc3ncccn23)s1,91% (inactive),108% (inactive),95.5% (inactive),-3.16% (inactive),98.7,95.5,-5.07% (inactive),3.27% (inactive)
Cc1nc(Sc2cccn2C)c(C(F)(F)F)c(=O)[nH]1,105% (inactive),102% (inactive),96.3% (inactive),13.2% (inactive),83.1,96.3,-6.58% (inactive),2% (inactive)
N#CCOc1nc(N2CCOCC2)nc(N2CCOCC2)n1,99% (inactive),96.6% (inactive),90.8% (inactive),-0.985% (inactive),91.8,90.8,-7.3% (inactive),-2.73% (inactive)
O=C(Nc1ncc2c(n1)CC(c1ccccc1)CC2=O)c1ccco1 (stereo unspecified),102% (inactive),98.3% (inactive),81.8% (inactive),5.16% (inactive),76.7,81.8,-5.21% (inactive),-0.16% (inactive)
O=S(=O)(c1ccc2c(c1)OCCO2)N1CCC(n2nnc3cc(F)ccc32)CC1,91% (inactive),74.8% (inactive),84.2% (inactive),-5.86% (inactive),90.1,84.2,-9.04% (inactive),-1.77% (inactive)
Cn1c(Cc2ccccc2)nnc1SCC(=O)N1CCOCC1,91% (inactive),95.6% (inactive),101% (inactive),6.17% (inactive),94.8,101,-1.08% (inactive),28.7% (inactive)
Cn1c(=O)[nH]c(=O)c2c1ncn2CCN1CCOCC1,96% (inactive),102% (inactive),99.1% (inactive),5.28% (inactive),93.8,99.1,-2.6% (inactive),-1.48% (inactive)
CCOC(=O)Nc1nnc(-c2ccccc2OC)s1,86% (inactive),98.2% (inactive),93.9% (inactive),0.53% (inactive),93.3,93.9,-0.14% (inactive),-4.68% (inactive)

Structure (SMILES),viability [1],viability [2],viability [3],differential viability (reversal) ([4]; H69AR cells + 2 uM doxorubicin),"viability [4, 7] [%]","viability [4, 8] [%]",inhibition [5],inhibition [6]
Cc1c(OCC(F)(F)F)ccnc1CS(=O)c1nc2ccccc2[nH]1 (stereo unspecified),99% (inactive),100% (inactive),93.8% (inactive),4.31% (inactive),89.5,93.8,-1.69% (inactive),4.33% (inactive)
CN1CCN(C(=O)c2ccc3c(=O)n(CCc4ccccc4)c(=S)[nH]c3c2)CC1,102% (inactive),66.2% (inactive),81.6% (inactive),25.3% (inactive),56.3,81.6,-1.95% (inactive),-2.46% (inactive)
COC(=O)Cn1cnc2sc(C)c(S(=O)(=O)N3CCC(C)CC3)c2c1=O,85% (inactive),98.4% (inactive),91.3% (inactive),-5.84% (inactive),97.1,91.3,-1.64% (inactive),-0.91% (inactive)
COc1cc(NS(=O)(=O)c2ccc(N)cc2)ncn1,107% (inactive),75% (inactive),92% (inactive),27% (inactive),65,92,-1.56% (inactive),2.5% (inactive)
O=C(NC1CCCCCCC1)C1CCN(c2nc3ccccc3o2)CC1,106% (inactive),85.7% (inactive),92.2% (inactive),-2.57% (inactive),94.7,92.2,7.2% (inactive),1.09% (inactive)
CCN1CCN(C(=O)N[C@@H](C(=O)N[C@@H]2C(=O)N3[C@@H]2SC(C)(C)[C@@H]3C(=O)O)c2ccccc2)C(=O)C1=O,96% (inactive),84.1% (inactive),91.5% (inactive),-13.4% (inactive),105,91.5,-0.39% (inactive),6.33% (inactive)
Cc1nnc(Nc2ccccn2)c2ccccc12,89% (inactive),81.1% (inactive),87.3% (inactive),-2.5% (inactive),89.8,87.3,0.27% (inactive),-4.84% (inactive)
CCc1ccccc1N1C(=O)C2CC(C)=C(C)CC2C1=O (stereo unspecified),89% (inactive),104% (inactive),103% (inactive),18% (inactive),84.7,103,-5.73% (inactive),0% (inactive)
O=C(Nc1nonc1NC(=O)C1CCCCC1)C1CCCCC1,111% (inactive),84.7% (inactive),89.9% (inactive),3.04% (inactive),86.8,89.9,-10% (inactive),1.94% (inactive)
CCOc1ccc(S(=O)(=O)Nc2ccc(Cl)cn2)c(C)c1C,121% (inactive),91% (inactive),87.6% (inactive),-2.8% (inactive),90.4,87.6,-5.06% (inactive),4.43% (inactive)
CN(C)c1ccc(NC(=O)c2ccncc2)c2ccccc12,113% (inactive),108% (inactive),101% (inactive),5.85% (inactive),95.2,101,-7.43% (inactive),-0.73% (inactive)
O=C(Nc1cc(C(F)(F)F)ccc1N1CCCC1)c1ccc2c(c1)OCO2,72% (inactive),92.9% (inactive),98% (inactive),0.92% (inactive),97.1,98,-6.99% (inactive),-5.09% (inactive)
O=C(c1c(Cl)nc2sccn12)N(C(=O)c1c(Cl)nc2sccn12)c1ccc(Cl)cn1,131% (inactive),43.6% (inactive),70.8% (inactive),-7.89% (inactive),78.7,70.8,-3.38% (inactive),3.11% (inactive)
CC1(C)O[C@@H]2C[C@H]3[C@@H]4C[C@H](F)C5=CC(=O)CC[C@]5(C)[C@H]4[C@@H](O)C[C@]3(C)[C@]2(C(=O)CO)O1,104% (inactive),107% (inactive),95.2% (inactive),-2.5% (inactive),97.7,95.2,-5.45% (inactive),-0.5% (inactive)
COC(=O)c1ccc2c(c1)nc(C)n2CCO,104% (inactive),118% (inactive),99.4% (inactive),9.26% (inactive),90.1,99.4,-3.78% (inactive),-2% (inactive)
Cc1ccc2nc(-c3ccccn3)cc(C(=O)N3CCN(c4ncccn4)CC3)c2c1,100% (inactive),102% (inactive),77.8% (inactive),-5.74% (inactive),83.5,77.8,-2.7% (inactive),0.91% (inactive)
COc1ccccc1N1CCN(c2cc(N3CCCC3)nc(C)n2)CC1,75% (inactive),91.8% (inactive),87.8% (inactive),-3.8% (inactive),91.6,87.8,-2.6% (inactive),-2% (inactive)
CC(C)CN(CC(C)C)c1nc(N)c(C#N)c(CC#N)c1C#N,106% (inactive),114% (inactive),86.7% (inactive),13.6% (inactive),73.1,86.7,-5.6% (inactive),-1.27% (inactive)
